Measured values collected from several papers.
Compare with care: the assays were run in different laboratories.
Target: Serine/threonine-protein kinase N1 (PKN1, Homo sapiens, UniProt Q16512)

CC(C)(C)c1nc2c(s1)c1nc(N)ncc1c1ccc(NS(=O)(=O)c3c(F)cccc3F)c(F)c12
remaining activity (enzyme activity; inhibitor; radiometric; 1 µM): 102%

Cc1ccc(NC(=O)c2ccc(CN3CCN(C)CC3)cc2)cc1Nc1nc(-c2cccnc2)cs1
remaining signal (cell-free assay; 0.5 µM): 99.3%

O=C(CSc1nc2nccnc2c(=O)n1CCc1ccccc1)Nc1nccs1
inhibition (enzyme activity; inhibitor; 10 µM): 4%

CC(=O)Nc1c(C(C)=O)c(=O)n(C)c2nc(-c3ccc(Cl)cc3Cl)c(-c3ccc(Cl)cc3)cc12
remaining binding (cell-free assay; competition with immobilised ligand; 1 µM): 92%

CN1CCC2(CC1)NC(=O)c1c(c3ccc(Cl)c(Cl)c3n1C)C2C#N (racemic)
ΔTm (thermal stability; DSF; 10 µM): 1 °C

Nc1cc(N)c(N)cc1N
activity vs control (enzyme activity; inhibitor; 1 µM): 72%

CNC(=O)c1ccc(Nc2ncc(C(F)(F)F)c(NCc3nccnc3N(C)S(C)(=O)=O)n2)cc1
remaining binding (cell-free assay; competition with immobilised ligand; 0.1 µM): 100%

N#CCCc1ccc2c(c1)-c1[nH]c3ccc([N+](=O)[O-])cc3c1CC(=O)N2
remaining signal (cell-free assay; 0.5 µM): 78%

Cc1c(NC(=O)c2cc(C(N)=O)nc3cc(F)ccc23)c(C(F)(F)F)nn1Cc1ccc(C(C)(C)C)cc1
remaining binding (cell-free assay; competition with immobilised ligand; 1 µM): 100%

Cc1c[nH]c2nc(Nc3ccc(N4CCN(C)CC4)c(F)c3)nc(-c3cccc(CC#N)c3)c12
activity vs control (enzyme activity; inhibitor; 1 µM): 19%

CCCOc1ccc([C@H]2[C@H](C(=O)O)[C@@H](c3ccc4c(c3)OCO4)CN2CC(=O)Nc2c(CC)cccc2CC)cc1
remaining binding (cell-free assay; competition with immobilised ligand; 1 µM): 87%

CN(C)c1ccc(-c2nc3ncc(Cl)c(N4CCN(CC(=O)Nc5nccs5)CC4)c3[nH]2)cc1
activity vs control (enzyme activity; inhibitor; 1 µM): 32%

O=C(Nc1cnn(-c2csc(C(=O)NC3COC3)c2)c1)Nc1ccccc1Cl
remaining activity (enzyme activity; inhibitor; 5 µM): 110%

CC(=O)c1c(NS(C)(=O)=O)c2cc(-c3ccc(Cl)cc3)c(-c3ccc(Cl)cc3Cl)nc2n(C)c1=O
remaining binding (cell-free assay; competition with immobilised ligand; 1 µM): 100%

c1ccc(CNc2nc(N3CCOc4ccccc43)nc3c2CCCC3)cc1
inhibition (target engagement in cells; inhibitor; chemoproteomics; 20 mM): 1.6%

Cl.OC1CCC(Nc2ncc3nc(Nc4c(F)cc(F)cc4F)n(C4CCOC4)c3n2)CC1 (centres unmarked)
activity vs control (enzyme activity; inhibitor; 1 µM): 98%

Cn1cncc1C1=CN(c2ncnc3[nH]cnc23)CCS1
inhibition (enzyme activity; inhibitor; radiometric; 2 µM): 87.7%

Cl.Cl.c1cc(-c2cnn3cc(-c4ccc(OCCN5CCCCC5)cc4)cnc23)ccn1
activity vs control (enzyme activity; inhibitor; 1 µM): 32%

COc1ccc2c(c1)O[C@H](c1ccc(OC)c(OC)c1)C[C@@H]2NC(=O)C1(c2ccc3c(c2)OC(F)(F)O3)CC1
remaining binding (cell-free assay; competition with immobilised ligand; 1 µM): 100%

CN(C)CCOc1ccc(-c2nc(-c3ccncc3)c(-c3ccc4c(c3)CC/C4=N\O)[nH]2)cc1
activity vs control (enzyme activity; inhibitor; 1 µM): 95%

COc1cc2ncnc(Nc3ccc(Oc4ccccc4)cc3C)c2cc1OC
inhibition (enzyme activity; inhibitor; 1 µM): 4%

COc1cc(-c2cn(C3CCc4c(F)cccc4N(CC(F)(F)F)C3=O)nn2)ccc1-n1cnc(C)c1 (centres unmarked)
remaining binding (cell-free assay; competition with immobilised ligand; 1 µM): 96%

N#Cc1cnc(Nc2cc(NC[C@H]3CNCCO3)c(C(F)(F)F)cn2)cn1
activity vs control (enzyme activity; inhibitor; 1 µM): 86%
